Data as given in ChEMBL document CHEMBL1137180, “Synthesis and structure-activity relationship of a novel sulfone series of TNF-alpha converting enzyme inhibitors” (Bioorg Med Chem Lett, 2004).

Assays:
[1] = biological target: Matrix metalloproteinase-9 (Homo sapiens, UniProt P14780); assay: Inhibition of Matrix metalloprotease-9 (MMP-9)
Summary of the method: (§1)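 Inhibition is reported as Ki (nM) against each isolated MMP. Each value comes from a single determination, with no replicates.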

[2] = biological target: Disintegrin and metalloproteinase domain-containing protein 17 (Sus scrofa, UniProt O77636); assay: Inhibition of porcine Tumor necrosis factor- alpha converting enzyme (TACE, ADAM17)
Caco-2 = assay: Permeability action in Caco-2 cells; assay type: functional, Homo sapiens
[3] = biological target: 72 kDa type IV collagenase (Homo sapiens, UniProt P08253); assay: inhibition of Matrix metalloprotease-2 (MMP-2); summary of the method: as §1
Interstitial collagenase = biological target: T1, Interstitial collagenase (Homo sapiens, UniProt P03956); assay: Inhibition of Matrix metalloprotease-1 (MMP-1); summary of the method: as §1
T1 sequence (P03956 whole entry): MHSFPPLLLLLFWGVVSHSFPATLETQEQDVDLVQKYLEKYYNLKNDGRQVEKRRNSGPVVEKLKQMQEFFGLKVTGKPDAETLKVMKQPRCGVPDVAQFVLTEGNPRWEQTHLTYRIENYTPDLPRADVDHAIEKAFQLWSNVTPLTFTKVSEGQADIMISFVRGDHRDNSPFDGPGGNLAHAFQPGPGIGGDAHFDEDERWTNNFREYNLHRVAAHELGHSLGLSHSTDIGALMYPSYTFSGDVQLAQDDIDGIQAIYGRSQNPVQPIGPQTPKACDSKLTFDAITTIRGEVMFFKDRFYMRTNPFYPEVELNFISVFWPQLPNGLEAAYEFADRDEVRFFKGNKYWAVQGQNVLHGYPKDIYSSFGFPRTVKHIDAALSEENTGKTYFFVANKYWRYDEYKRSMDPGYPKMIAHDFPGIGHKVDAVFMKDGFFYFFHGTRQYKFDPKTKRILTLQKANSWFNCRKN

Collagenase 3 = Collagenase 3 (Homo sapiens, UniProt P45452); assay: Inhibition of Matrix metalloprotease-13 (MMP-13); summary of the method: as §1
[4] = biological target: Disintegrin and metalloproteinase domain-containing protein 17 (Homo sapiens, UniProt P78536); assay: Effect on TNF-Alpha release in LPS-stimulated human whole blood assay; assay type: functional, tissue-based
Chain of Disintegrin and metalloproteinase domain-containing protein 17 (Homo sapiens, UniProt P78536) (P78536 whole entry, the tested form may be a part): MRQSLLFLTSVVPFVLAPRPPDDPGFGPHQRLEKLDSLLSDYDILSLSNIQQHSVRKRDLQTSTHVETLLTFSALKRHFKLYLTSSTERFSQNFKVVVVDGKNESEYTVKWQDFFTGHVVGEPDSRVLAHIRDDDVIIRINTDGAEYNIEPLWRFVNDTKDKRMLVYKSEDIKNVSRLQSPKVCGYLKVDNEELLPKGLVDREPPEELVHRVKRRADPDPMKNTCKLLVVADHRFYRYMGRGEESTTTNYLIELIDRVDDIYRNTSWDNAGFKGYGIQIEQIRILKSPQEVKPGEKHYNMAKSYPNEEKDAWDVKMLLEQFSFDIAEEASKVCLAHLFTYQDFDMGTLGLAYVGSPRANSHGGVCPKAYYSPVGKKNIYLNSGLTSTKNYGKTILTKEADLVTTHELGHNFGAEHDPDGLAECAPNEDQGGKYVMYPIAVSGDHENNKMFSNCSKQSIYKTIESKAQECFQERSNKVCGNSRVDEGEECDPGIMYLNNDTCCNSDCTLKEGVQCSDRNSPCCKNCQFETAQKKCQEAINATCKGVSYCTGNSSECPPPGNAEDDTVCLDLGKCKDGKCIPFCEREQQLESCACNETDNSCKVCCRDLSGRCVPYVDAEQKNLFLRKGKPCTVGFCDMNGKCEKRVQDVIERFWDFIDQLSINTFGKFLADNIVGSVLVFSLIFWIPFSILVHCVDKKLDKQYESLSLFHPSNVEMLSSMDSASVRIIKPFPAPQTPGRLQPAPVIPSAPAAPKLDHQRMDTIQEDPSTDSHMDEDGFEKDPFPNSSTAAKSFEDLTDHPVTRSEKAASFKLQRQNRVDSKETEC

Chain of Matrix metalloproteinase-9 (P14780 whole entry): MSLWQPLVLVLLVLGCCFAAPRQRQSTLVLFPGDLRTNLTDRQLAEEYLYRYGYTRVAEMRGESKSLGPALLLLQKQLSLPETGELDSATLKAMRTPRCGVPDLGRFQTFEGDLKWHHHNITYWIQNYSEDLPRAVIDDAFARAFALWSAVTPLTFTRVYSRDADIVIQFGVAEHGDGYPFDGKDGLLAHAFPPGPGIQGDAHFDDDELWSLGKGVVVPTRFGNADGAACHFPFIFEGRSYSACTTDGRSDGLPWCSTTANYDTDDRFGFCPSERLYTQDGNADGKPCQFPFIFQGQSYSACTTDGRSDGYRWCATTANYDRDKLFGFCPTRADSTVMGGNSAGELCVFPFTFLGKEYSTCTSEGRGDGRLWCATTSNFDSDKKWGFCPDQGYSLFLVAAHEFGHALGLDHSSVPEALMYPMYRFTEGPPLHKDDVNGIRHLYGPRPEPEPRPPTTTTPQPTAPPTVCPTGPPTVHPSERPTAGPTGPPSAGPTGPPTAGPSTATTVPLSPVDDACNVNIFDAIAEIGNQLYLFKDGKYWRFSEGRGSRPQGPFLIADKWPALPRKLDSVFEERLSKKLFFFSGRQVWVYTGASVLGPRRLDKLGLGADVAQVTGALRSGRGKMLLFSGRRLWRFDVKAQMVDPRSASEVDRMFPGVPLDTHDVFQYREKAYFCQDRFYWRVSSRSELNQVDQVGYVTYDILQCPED
Chain of 72 kDa type IV collagenase (P08253 whole entry): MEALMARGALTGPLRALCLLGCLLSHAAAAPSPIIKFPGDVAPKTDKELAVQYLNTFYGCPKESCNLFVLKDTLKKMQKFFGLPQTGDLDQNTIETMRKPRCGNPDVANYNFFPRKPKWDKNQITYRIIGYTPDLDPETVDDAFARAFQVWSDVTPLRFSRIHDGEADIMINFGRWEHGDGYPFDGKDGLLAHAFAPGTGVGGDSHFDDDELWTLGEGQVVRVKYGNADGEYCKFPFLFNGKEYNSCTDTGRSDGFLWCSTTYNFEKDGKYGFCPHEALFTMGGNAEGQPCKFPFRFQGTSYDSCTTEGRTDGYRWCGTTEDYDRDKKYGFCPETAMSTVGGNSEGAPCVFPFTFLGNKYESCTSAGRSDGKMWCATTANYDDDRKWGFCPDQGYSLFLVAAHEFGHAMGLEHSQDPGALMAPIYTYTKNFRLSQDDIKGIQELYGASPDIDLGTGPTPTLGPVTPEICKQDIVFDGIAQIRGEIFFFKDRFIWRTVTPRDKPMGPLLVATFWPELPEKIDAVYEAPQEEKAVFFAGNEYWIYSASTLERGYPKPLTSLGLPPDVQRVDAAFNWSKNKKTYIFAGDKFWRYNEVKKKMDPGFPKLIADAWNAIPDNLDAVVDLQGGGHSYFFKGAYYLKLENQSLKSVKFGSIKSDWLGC
Chain of Disintegrin and metalloproteinase domain-containing protein 17 (Sus scrofa, UniProt O77636) (O77636 whole entry, the tested form may be a part): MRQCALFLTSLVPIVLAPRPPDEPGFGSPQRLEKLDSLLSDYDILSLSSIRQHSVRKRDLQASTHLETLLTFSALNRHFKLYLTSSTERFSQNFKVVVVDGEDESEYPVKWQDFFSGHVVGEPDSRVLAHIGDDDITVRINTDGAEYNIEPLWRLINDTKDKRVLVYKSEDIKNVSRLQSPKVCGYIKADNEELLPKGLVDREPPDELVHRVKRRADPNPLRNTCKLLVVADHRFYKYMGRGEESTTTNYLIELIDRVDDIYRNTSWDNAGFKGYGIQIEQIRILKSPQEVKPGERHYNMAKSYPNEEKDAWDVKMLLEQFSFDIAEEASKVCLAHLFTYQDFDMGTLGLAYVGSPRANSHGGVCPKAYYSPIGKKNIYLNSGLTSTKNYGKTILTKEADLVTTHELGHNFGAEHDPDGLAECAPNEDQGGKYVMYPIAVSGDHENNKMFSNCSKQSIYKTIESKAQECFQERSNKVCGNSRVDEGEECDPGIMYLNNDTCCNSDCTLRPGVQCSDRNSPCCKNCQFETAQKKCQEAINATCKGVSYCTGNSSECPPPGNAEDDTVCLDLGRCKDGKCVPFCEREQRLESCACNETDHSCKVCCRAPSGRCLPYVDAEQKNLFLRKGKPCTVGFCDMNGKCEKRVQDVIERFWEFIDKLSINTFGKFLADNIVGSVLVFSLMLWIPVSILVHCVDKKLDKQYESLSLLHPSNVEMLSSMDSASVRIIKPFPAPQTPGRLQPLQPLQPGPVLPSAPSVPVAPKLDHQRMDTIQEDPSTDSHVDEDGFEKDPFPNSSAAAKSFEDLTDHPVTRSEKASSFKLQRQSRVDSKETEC

Compound	Ki [1] [µM]	IC50 [2] [µM]	Caco-2 Papp (Caco-2) [×10⁻⁶ cm/s]	Ki [3] [µM]	Ki (Interstitial collagenase) [µM]	Ki (Collagenase 3) [µM]	IC50 [4] [µM]
Cc1cc(COc2ccc(S(=O)(=O)CC3(CC(=O)NO)CCCN3CC(C)C)cc2)c2ccccc2n1 (centres undefined)	> 2.1	0.02	0.7	1.33	> 4.9	> 5	
Cc1cc(COc2ccc(S(=O)(=O)CC3(CC(=O)NO)CCCN3C)cc2)c2ccccc2n1 (centres undefined)	> 2.1	0.0029	1.6	> 3.3	> 4.9	3.27	> 3
Cc1cc(COc2ccc(S(=O)(=O)CC3NCCCC3C(=O)NO)cc2)c2ccccc2n1 (centres undefined)	> 2.1	< 0.001	0.1	> 3.3	> 4.9	0.754	0.24
Cc1cc(COc2ccc(S(=O)(=O)CC3C(C(=O)NO)CCCN3C)cc2)c2ccccc2n1 (centres undefined)	> 2.1	< 0.0011		> 3.3	> 4.9	> 5	> 3
CCC(C)N1CCCCC1(CC(=O)NO)CS(=O)(=O)c1ccc(OCc2cc(C)nc3ccccc23)cc1 (centres undefined)	> 5	< 0.048		> 3.3	> 4.9		
Cc1cc(COc2ccc(S(=O)(=O)CC3(CC(=O)NO)CCN(C)CC3)cc2)c2ccccc2n1	> 2.1	< 0.002	0.2	> 3.3	> 4.9	2.61	0.102
Cc1cc(COc2ccc(S(=O)(=O)CC3(CC(=O)NO)CCCN(C(C)C)C3)cc2)c2ccccc2n1 (centres undefined)	> 2.1	0.0027	0.2	> 3.3	> 4.9	> 5	0.506
Cc1cc(COc2ccc(S(=O)(=O)CC3(CC(=O)NO)CCCC3)cc2)c2ccccc2n1	1.51	< 0.0008	18	1.57	> 4.9	0.804	0.42
Cc1cc(COc2ccc(S(=O)(=O)CC3(CC(=O)NO)CCOCC3)cc2)c2ccccc2n1	> 2.1	< 0.001		> 3.3	> 4.9	> 5	0.258
Cc1cc(COc2ccc(S(=O)(=O)CC3(CC(=O)NO)CCCCN3C)cc2)c2ccccc2n1 (centres undefined)	> 2.1	0.0051	5.1	> 3.3	> 4.9	> 5	> 3
Cc1cc(COc2ccc(S(=O)(=O)CC3CCN(C)CC3C(=O)NO)cc2)c2ccccc2n1 (centres undefined)	> 2.1	0.0065	0.2	> 3.3	> 4.9	> 5	0.51
Cc1cc(COc2ccc(S(=O)(=O)CC3CN(C)CCC3C(=O)NO)cc2)c2ccccc2n1 (centres undefined)	> 2.1	< 0.0019	0.1	> 3.3	> 4.9	> 5	0.19
Cc1cc(COc2ccc(S(=O)(=O)CC3CCN(C(C)C)CC3C(=O)NO)cc2)c2ccccc2n1 (centres undefined)	> 2.1	< 0.011	0.65	> 3.3	> 4.9	> 5	> 1
CC(=O)N1CCCC1(CC(=O)NO)CS(=O)(=O)c1ccc(OCc2cc(C)nc3ccccc23)cc1 (centres undefined)	> 2.1	0.66	0.6	> 3.3	> 4.9	> 5	
Cc1cc(COc2ccc(S(=O)(=O)CC3CCNCC3C(=O)NO)cc2)c2ccccc2n1 (centres undefined)	> 2.1	< 0.0015	0.1	> 3.3	> 4.9	> 5	0.25
Cc1cc(COc2ccc(S(=O)(=O)CC3(CC(=O)NO)COC3)cc2)c2ccccc2n1	> 2.1	0.001		> 3.3	> 4.9	> 5	0.595
